Tests used:
[1] = cited from earlier work
claudin-5 and occludin = assay: Tight junction protein levels after Aβ treatment; assay type: cell-based, mouse; conditions: brain endothelial cells, increasing doses, 12 hours after treatment, Western blot
In short: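 Bend.3 mouse brain endothelial cells were grown in DMEM with 20% FCS and 2 mM sodium pyruvate at 37°C, 5% CO2. They were exposed 12 h to increasing concentrations of Aβ(1–40) peptide forms, with unmodified monomer at 0.1 to 1 μM. Cells were lysed in tris/2% SDS/10 mM DTT buffer and spun 12,000 rpm for 20 min at 4°C. Tight junction proteins were measured by Western blot densitometry, n = 3 […] per concentration.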

blood-brain barrier = assay: Contrast-enhanced MRI of BBB integrity; assay type: in vivo, mouse; conditions: wild-type mice, tail-vein injection, 7-T T1-weighted MRI over 20 min, n = 4
In short: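 Mice received targeting or nontargeting siRNA (20 μg complexed with in vivo-jetPEI in 10% glucose, 15 min at room temperature). On a 7-T small-animal MRI, scans ran before and after tail-vein 100 μl of 1:3-diluted Gd-DTPA (0.5 M stock), monitored 20 min. Settings: TR/TE 500/2.7 ms, 30° flip angle, 8 repetitions. Hippocampal bolus-chase clearance was analysed blind to treatment.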

Compound | propensity for aggregation [1] | levels of claudin-5 and occludin protein (claudin-5 and occludin) | extravasation of MRI contrast agent after claudin-5 and occludin cosuppression (blood-brain barrier)
Aβ(1–40)F19P | little or no propensity for aggregation | down-regulated | 
Aβ(1–40)DiY: dityrosine cross-linked dimer prepared by oxidative cross-linking of Aβ(1–40) |  | down-regulated | 
O=C([O-])CN(CCN(CC(=O)[O-])CC(=O)O)CCN(CC(=O)[O-])CC(=O)O.[Gd+3] [Gd-DTPA, gadolinium–diethylenetriamine pentaacetic acid] |  |  | increased extravasation
Aβ(1–40): unmodified Aβ(1–40) monomer isolated by size exclusion chromatography |  | dose-dependent decrease | 

Source: paper PMC4610013 (Science Advances, 2015)
